Laboratory results from paper PMC10666245 (ACS Omega, 2023).

How the values were obtained:
mushroom tyrosinase [1] = assay: Mushroom tyrosinase inhibition, diphenolase assay; format: biochemical, Agaricus bisporus (mushroom); details: L-DOPA substrate; for % inhibition 500 μM ±SD Diphenolase: at 500 μM; for % inhibition ±SD Diphenolase: at 200 μM (asterisk)
How it was run: (§1)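 Test compound came from 10 mM DMSO stocks. […] Enzyme, diluted to 500 U/mL before plating, was preincubated 15 min with test compound, then substrate was added. A490 was read every 3 min up to 30 min.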

mushroom tyrosinase [2] = assay: Mushroom tyrosinase inhibition, monophenolase assay; format: biochemical, Agaricus bisporus (mushroom); details: L-tyrosine substrate; for pIC50 ±SEM Monophenolase: mushroom tyrosinase, pH 6.5
How it was run: as §1

[3] = Radical scavenging activity, DPPH assay; details: at 500 μM, 30 min, 37 °C
How it was run: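 DPPH (250 μM in methanol) was mixed with an equal volume of test compound prepared at 1 mM in methanol. Reference antioxidants were run alongside, with DMSO as negative control. A515 was read after 30 min at 37 °C, in triplicate. Scavenging = 100 × (control Abs − sample Abs)/control Abs.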

[4] = Cytotoxicity against mammalian cells; format: cell-based; details: mouse, NCTC clone L929 murine fibroblast cells
How it was run: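 Murine NCTC fibroblasts (ATCC clone 929) were grown in RPMI-1640 with 10% FBS, counted by hemocytometer and seeded at 6 × 10^4/well. They were exposed to test compound at 200–1.5 μM for 48 h at 37 °C in humidified 5% CO2. Viability was read by MTT, and CC50 was derived by nonlinear regression.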

Row | Compound | % inhibition 500 μM ±SD Diphenolase (mushroom tyrosinase [1]) | pIC50 ±SEM Monophenolase (mushroom tyrosinase [2]) | other results
1 | COc1cc(C(=O)N2CCN(Cc3ccccc3)CC2)ccc1O [Compound 1b, (4-Benzylpiperazin-1-yl)(4-hydroxy-3-methoxyphenyl)methanone] | (41.6 ± 1.2%) | 4.49 ± 0.02 | 
2 | COc1ccc(C(=O)N2CCN(Cc3ccccc3)CC2)cc1 [Compound 1c, (4-Benzylpiperazin-1-yl)-(4-methoxyphenyl)methanone] | (44.2 ± 3.0%) | 3.94 ± 0.06 | 
3 | COc1ccc(C(=O)N2CCC(Cc3ccccc3)CC2)cc1 [Compound 5c, 4-Benzyl-1-(4-methoxybenzoyl)piperidine] | (30.5 ± 1.6%) | 4.67 ± 0.01 | 
4 | COc1cc(/C=C/C(=O)N2CCN(c3ccccc3)CC2)ccc1O [Compound 4b, (E)-3-(4-Hydroxy-3-methoxyphenyl)-1-(4-phenylpiperazin-1-yl)prop-2-en-1-one] | (51.5 ± 3.2%) | 4.50 ± 0.04 | 
5 | COc1ccc(/C=C/C(=O)N2CCN(Cc3ccccc3)CC2)cc1 [Compound 3c, (E)-1-(4-Benzylpiperazin-1-yl)-3-(4-methoxyphenyl)prop-2-en-1-one] | (43.5 ± 2.3%) | 3.86 ± 0.04 | 
6 | O=C(O)/C=C/c1ccc(O)cc1 [pCA, p-coumaric acid, reference compound] | (16.4 ± 13.0%) | 4.00 ± 0.01 | 
7 | O=C(c1ccc(O)cc1)N1CCC(Cc2ccccc2)CC1 [Compound 5d, (4-Benzyl-1-piperidyl)-(4-hydroxyphenyl)methanone] |  | 4.59 ± 0.01 | % inhibition ±SD Diphenolase (mushroom tyrosinase [1]): (14.7 ± 1.6%)
8 | O=C(c1ccc(O)c(O)c1)N1CCC(Cc2ccccc2)CC1 [Compound 5a, (4-Benzyl-1-piperidyl)-(3,4-dihydroxyphenyl)methanone] |  | 4.74 ± 0.04 | % inhibition ±SD Diphenolase (mushroom tyrosinase [1]): (30.9 ± 3.9%); radical scavenging activity (DPPH) [3]: 42%
9 | O=C(/C=C/c1ccc(O)c(O)c1)N1CCN(Cc2ccccc2)CC1 [Compound 3a, (E)-1-(4-Benzylpiperazin-1-yl)-3-(3,4-dihydroxyphenyl)prop-2-en-1-one] |  |  | pIC50 ±SEM Diphenolase (mushroom tyrosinase [1]; mushroom tyrosinase, pH 6.5): 4.18 ± 0.03; IC50 (mushroom tyrosinase [1]; read-out: IC50 tyrosinase inhibition, diphenolase): < 100 µM; IC50 (mushroom tyrosinase [2]; read-out: IC50 tyrosinase inhibition, monophenolase): < 100 µM; radical scavenging activity (DPPH) [3]: 29%
10 | O=C(/C=C/c1ccc(O)cc1)N1CCC(Cc2ccccc2)CC1 [Compound 6d, (E)-1-(4-Benzyl-1-piperidyl)-3-(4-hydroxyphenyl)prop-2-en-1-one] |  |  | % inhibition ±SD Diphenolase (mushroom tyrosinase [1]): (20.3 ± 1.3%); % inhibition ±SD Monophenolase (mushroom tyrosinase [2]; at 200 μM (asterisk)): (48.3 ± 1.1%)
11 | O=C(/C=C/c1ccc(O)c(O)c1)N1CCC(Cc2ccccc2)CC1 [Compound 6a, (E)-1-(4-Benzyl-1-piperidyl)-3-(3,4-dihydroxyphenyl)prop-2-en-1-one] |  | 4.56 ± 0.01 | % inhibition ±SD Diphenolase (mushroom tyrosinase [1]): (18.5 ± 1.1%)
12 | O=C(c1ccc(O)cc1)N1CCN(Cc2ccccc2)CC1 [Compound 1d, (4-Benzylpiperazin-1-yl)-(4-hydroxyphenyl)methanone] | (35.2 ± 3.3%) | 4.11 ± 0.05 | 
13 | O=C(/C=C/c1ccc(O)cc1)N1CCN(Cc2ccccc2)CC1 [Compound 3d, (E)-1-(4-Benzylpiperazin-1-yl)-3-(4-hydroxyphenyl)prop-2-en-1-one] | (43.0 ± 2.9%) | 4.54 ± 0.03 | 
14 | COc1cc(C(=O)N2CCN(c3ccccc3)CC2)ccc1O [Compound 2b, (4-Hydroxy-3-methoxyphenyl)-(4-phenylpiperazin-1-yl)methanone] | (24.3 ± 4.1%) | 3.85 ± 0.03 | 
15 | O=C(/C=C/c1ccc(O)c(O)c1)N1CCN(c2ccccc2)CC1 [Compound 4a, (E)-3-(3,4-Dihydroxyphenyl)-1-(4-phenylpiperazin-1-yl)prop-2-en-1-one] |  |  | CC50 at 48 h [4]: 57.2 ± 2 µM; radical scavenging activity (DPPH) [3]: 65.0%
16 | COc1ccc(C(=O)N2CCN(c3ccccc3)CC2)cc1 [Compound 2c, (4-Methoxyphenyl)-(4-phenylpiperazin-1-yl)methanone] | (31.1 ± 5.3%) | 3.54 ± 0.05 | 
17 | COc1cc(/C=C/C(=O)N2CCN(Cc3ccccc3)CC2)ccc1O [Compound 3b, (2E)-1-(4-Benzylpiperazin-1-yl)-3-(4-hydroxy-3-methoxyphenyl)prop-2-en-1-one] | (42.3 ± 3.4%) | 4.16 ± 0.02 | 
18 | O=C(c1ccc(O)c(O)c1)N1CCN(Cc2ccccc2)CC1 [Compound 1a, (4-Benzylpiperazin-1-yl)-(3,4-dihydroxyphenyl)methanone] | (37.0 ± 2.7%) | 4.42 ± 0.04 | 
19 | COc1cc(/C=C/C(=O)N2CCC(Cc3ccccc3)CC2)ccc1O [Compound 6b, (E)-1-(4-Benzyl-1-piperidyl)-3-(4-hydroxy-3-methoxy-phenyl)prop-2-en-1-one] |  | 4.53 ± 0.01 | % inhibition ±SD Diphenolase (mushroom tyrosinase [1]): (12.0 ± 1.5%); radical scavenging activity (DPPH) [3]: 28%
20 | O=C(c1ccc(O)c(O)c1)N1CCN(c2ccccc2)CC1 [Compound 2a, (3,4-Dihydroxyphenyl)-(4-phenylpiperazin-1-yl)methanone] | (27.7 ± 3.0%) | 4.42 ± 0.04 | 
21 | (E)-1-(1-Benzylpiperidin-4-yl)-3-(4-methoxyphenyl)prop-2-en-1-one [Compound 6c] | (22.1 ± 3.1%) | 4.85 ± 0.07 | 
22 | O=C(c1ccc(Cl)cc1)N1CCN(Cc2ccccc2)CC1 [Compound 1e, 1-Benzyl-4-(4-chlorobenzoyl)piperazine] | (45.2 ± 7.6%) | 4.37 ± 0.04 | 
23 | COc1cc(C(=O)N2CCC(Cc3ccccc3)CC2)ccc1O [Compound 5b, (4-Benzyl-1-piperidyl)-(4-hydroxy-3-methoxy-phenyl)methanone] |  | 4.99 ± 0.01 | % inhibition ±SD Diphenolase (mushroom tyrosinase [1]): (13.2 ± 0.8%); radical scavenging activity (DPPH) [3]: 10%
